Activity, Drug metabolism and Ratio data for eight compounds are collected here from ChEMBL document CHEMBL3526116, “Toxicological evaluation of acyl glucuronides of nonsteroidal anti-inflammatory drugs using human embryonic kidney 293 cells stably expressing human UDP-glucuronosyltransferase and human hepatocytes” (Drug Metab Dispos, 2011).

The subject of series [1] is HEK293. The series is described as follows: Cytotoxicity against HEK293 cells expressing UGT1A3 assessed as decrease in cell viability at 1 mM measured at 24 hrs by MTT assay. To be noted: human, hek293, 24 h, 1000 µM. The series is classed as ADME, cell-based.
Series [2] addresses T1, UDP-glucuronosyltransferase 1A3 (Homo sapiens, UniProt P35503).
T1 sequence (P35503 whole entry): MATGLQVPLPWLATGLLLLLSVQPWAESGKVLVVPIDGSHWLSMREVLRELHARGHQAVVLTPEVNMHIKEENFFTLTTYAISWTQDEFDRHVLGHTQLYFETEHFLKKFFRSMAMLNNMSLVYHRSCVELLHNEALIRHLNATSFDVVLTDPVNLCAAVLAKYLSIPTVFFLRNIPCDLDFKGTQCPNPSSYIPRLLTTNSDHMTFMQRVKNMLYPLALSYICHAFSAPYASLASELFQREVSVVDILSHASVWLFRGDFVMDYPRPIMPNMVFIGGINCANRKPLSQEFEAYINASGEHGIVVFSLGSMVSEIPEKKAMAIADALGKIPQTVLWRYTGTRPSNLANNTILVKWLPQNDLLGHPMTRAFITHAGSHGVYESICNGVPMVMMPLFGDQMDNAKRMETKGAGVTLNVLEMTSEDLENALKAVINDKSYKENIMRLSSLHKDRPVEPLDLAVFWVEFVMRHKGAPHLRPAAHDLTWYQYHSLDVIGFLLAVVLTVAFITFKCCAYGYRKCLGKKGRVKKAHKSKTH
Description: Activity of human UGT1A3 expressed in HEK293 cells assessed as enzyme-mediated compound formation in cell culture medium treated with ibuprofen at 1 mM by LC-MS/MS analysis. It counts as ADME, cell-based. To be noted: hek293, 1000 µM, TDE = time-dependent effect. In short, it runs like this:
(§1)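 HEK293 stably expressing human UGT1A3 (G418-selected), 2 x 10^5 cells/well in 1 mL DMEM with 0.5% FBS, exposed immediately to drug for 6, 12 or 24 h; DMSO ≤0.1% final. Cells and medium separated by centrifugation, cell fraction resuspended in PBS; aliquots mixed 1:1 with methanol/acetic acid (100:1), spun, supernatant analysed by LC-MS/MS. Triplicate determinations, mean ± SD.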

A short description of series [3]: Drug level in cell culture medium treated with ibuprofen at 1 mM measured at 6 hrs by LC-MS/MS analysis in absence of acyl glucuronidation inhibitor (-)-borneol. It counts as physicochemical. As to conditions: 1000 µM.
The next series concerns Nucleic Acid. The series is described as follows: Ratio of drug level in human hepatocytes to HEK293 cells expressing UGT1A3 treated with ibuprofen at 1 mM. It counts as ADME, cell-based, Hepatocyte. As to conditions: 1000 µM. In short, it runs like this:
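Acyl glucuronide in cell fraction (pmol/2 x 10^5 cells) by LC-MS/MS after 6 h exposure in human hepatocytes without (-)-borneol, set against HEK/UGT1A3 cells (2 x 10^5 cells/well, DMEM with 0.5% FBS) exposed to the same drug level; cells pelleted at 3000 x g, resuspended in PBS, extracted with methanol/acetic acid.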

Series [4] can be described thus: Drug level in cell culture medium treated with ibuprofen at 1 mM measured at 6 hrs by LC-MS/MS analysis in presence of acyl glucuronidation inhibitor (-)-borneol. It counts as physicochemical. As to conditions: 1000 µM.
The target of series [5] is T1, UDP-glucuronosyltransferase 1A3. The series is described as follows: Activity of human UGT1A3 expressed in HEK293 cells assessed as enzyme-mediated compound formation in cell culture medium treated with ibuprofen at 1 mM measured at 6 to 24 hrs by LC-MS/MS analysis. The series is classed as ADME, cell-based. As to conditions: hek293, 1000 µM. In short, it runs like this:
as §1

Series [6] concerns Hepatocyte. Description: Drug level in human hepatocytes assessed per 2 x 10^5 cells treated with ibuprofen at 1 mM measured at 6 hrs by LC-MS/MS analysis in presence of acyl glucuronidation inhibitor (-)-borneol. It counts as ADME, cell-based. To be noted: 1000 µM.
In series [7] the test system is Hepatocyte. Description: Drug level in human hepatocytes assessed per 2 x 10^5 cells treated with ibuprofen at 1 mM measured at 6 hrs by LC-MS/MS analysis in absence of acyl glucuronidation inhibitor (-)-borneol. The series is classed as ADME, cell-based. As to conditions: 1000 µM.
For series [8], the target named is T1, UDP-glucuronosyltransferase 1A3. Description: Activity of human UGT1A3 expressed in HEK293 cells assessed as enzyme-mediated compound formation per 2 x 10^5 cells treated with ibuprofen at 1 mM measured at 24 hrs by LC-MS/MS analysis. As to conditions: hek293, 24 h, 1000 µM. It counts as ADME, cell-based. The gist of the method: as §1
For series [9], the system named is HEK293. Description: Cytotoxicity against HEK293 cells expressing UGT assessed as decrease in cell viability at 1 mM measured up to 72 hrs by MTT assay. To be noted: human, hek293, 72 h, 1000 µM. The series is classed as ADME, cell-based. The gist of the method: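 Mock and UGT1A3/UGT1A4 stable HEK293 cells given drug for up to 72 h; viability measured by WST-8-based MTT assay.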

Series [10] relates to HEK293. Description: Genotoxicity in HEK293 cells expressing UGT1A3 assessed as DNA strand breaks at 1 mM after 24 hrs by comet assay. It counts as toxicity, cell-based. To be noted: human, hek293, 24 h, 1000 µM. The gist of the method:
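Alkaline comet assay: HEK/UGT1A3 cells seeded 24 h before, treated 24 h in DMEM with 0.5% FBS (vehicle 0.1% DMSO; MMS 0.1 mM positive control). Cells embedded in LMP agarose, lysed 1 h at 4°C at pH 10, unwound 30 min in NaOH/EDTA, electrophoresed 300 mA 20 min, ethidium-stained; tail moment scored on 150-180 comets over >3 experiments, median (IQR).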

Series [11] has as its system HEK293. The series is described as follows: Cytotoxicity against HEK293 cells expressing UGT1A4 assessed as decrease in cell viability at 1 mM measured at 24 hrs by MTT assay. The series is classed as ADME, cell-based. To be noted: human, hek293, 24 h, 1000 µM.

Take `CC1=C(CC(=O)O)c2cc(F)ccc2/C1=C\c1ccc([S+](C)[O-])cc1` (stereo not given): the Activity entry in the series with HEK293 [1] is recorded as “Non-toxic”.

On to `CC(C)Cc1ccc(C(C)C(=O)O[C@@H]2O[C@H](C(=O)O)[C@@H](O)[C@H](O)[C@H]2O)cc1` (stereo not given in full), for which the Drug metabolism result in series [2] was “tde”; in series [3] it was 1156.7 pmol/mL; in series [4] it was 126.5 pmol/mL; in [5], 114.7 pmol/mL; in the series with Hepatocyte [6], 3.5 pmol; in the series with Hepatocyte [7] it was 27.7 pmol. Moreover, in series [8], the Drug metabolism is 7.2 pmol. Besides, the Ratio in the series on Nucleic Acid was found to be 6.

As to `CC(=O)Oc1ccccc1C(=O)O` [ASPIRIN], in the series with HEK293 [1], the Activity entry is on record as “Non-toxic”.

Turning to `CC(C)(Oc1ccc(CCNC(=O)c2ccc(Cl)cc2)cc1)C(=O)O` [BEZAFIBRATE], the Activity entry in the series on HEK293 [1] was “Non-toxic”.

`CC(C)(Oc1ccc(Cl)cc1)C(=O)O` [CLOFIBRIC ACID]: the Activity result in the series on HEK293 [9] is “Non-toxic”; in the series with HEK293 [10] it was “Toxic”; in the series on HEK293 [1] it was “Non-toxic”; in the series with HEK293 [11], “Non-toxic”.

As to `CC(C(=O)O)c1ccc(-c2ccccc2)c(F)c1` (stereo not given) [FLURBIPROFEN], in the series with HEK293 [1], the Activity result was “Non-toxic”.

Regarding `NS(=O)(=O)c1cc(C(=O)O)c(NCc2ccco2)cc1Cl` [FUROSEMIDE], the Activity result with HEK293 [1] is “Non-toxic”.

Consider `Cc1ccc(C)c(OCCCC(C)(C)C(=O)O)c1` [GEMFIBROZIL], for which the Activity result with HEK293 [9], with HEK293 [1] and in the series with HEK293 [11] was “Non-toxic” each time.
